The source made the active and inactive calls. The rule behind the calls is not given here.
How the values were obtained:
HCC78 [1] = assay: Induction of apoptosis in human HCC78 cells assessed as necrotic cells level at 2.5 uM incubated fro 48 hrs by Annexin-V FITC and propidium iodide staining based flow cytometry (reference value: 0.06%); format: functional
[2] = target: T1, Proto-oncogene tyrosine-protein kinase ROS (Homo sapiens, UniProt P08922); settings: HCC78, 2.5 uM
[3] = target: T1, Proto-oncogene tyrosine-protein kinase ROS; settings: HCC78, 2.5 uM; remark: listed apart in the source
HCC78 [4] = assay: Induction of apoptosis in human HCC78 cells assessed as late apoptotic cells level at 2.5 uM incubated fro 48 hrs by Annexin-V FITC and propidium iodide staining based flow cytometry (reference value: 13.8%); format: functional
[5] = target: T1, Proto-oncogene tyrosine-protein kinase ROS; settings: HCC78, 2.5 uM; remark: listed apart in the source
[6] = target: T1, Proto-oncogene tyrosine-protein kinase ROS; settings: HCC78, 2.5 uM; remark: listed apart in the source
HCC78 [7] = assay: Induction of apoptosis in human HCC78 cells assessed as early apoptotic cells level at 2.5 uM incubated fro 48 hrs by Annexin-V FITC and propidium iodide staining based flow cytometry (reference value: 6.33%); format: functional
HCC78 [8] = assay: Induction of apoptosis in human HCC78 cells assessed as viable cells level at 2.5 uM incubated fro 48 hrs by Annexin-V FITC and propidium iodide staining based flow cytometry (reference value: 80.8%); format: functional
HCC78 [9] = assay: Induction of apoptosis in human HCC78 cells assessed as late apoptotic cells level at 10 nM incubated fro 48 hrs by Annexin-V FITC and propidium iodide staining based flow cytometry (reference value: 13.8%); format: functional
HCC78 [10] = assay: Induction of apoptosis in human HCC78 cells assessed as late apoptotic cells level at 20 nM incubated fro 48 hrs by Annexin-V FITC and propidium iodide staining based flow cytometry (reference value: 13.8%); format: functional
HCC78 [11] = assay: Induction of apoptosis in human HCC78 cells assessed as early apoptotic cells level at 20 nM incubated fro 48 hrs by Annexin-V FITC and propidium iodide staining based flow cytometry (reference value: 6.33%); format: functional
HCC78 [12] = assay: Induction of apoptosis in human HCC78 cells incubated fro 48 hrs by Annexin-V FITC and propidium iodide staining based flow cytometry; format: functional, cell-based
HCC78 [13] = assay: Induction of apoptosis in human HCC78 cells assessed as early apoptotic cells level at 10 nM incubated fro 48 hrs by Annexin-V FITC and propidium iodide staining based flow cytometry (reference value: 6.33%); format: functional
HCC78 [14] = assay: Induction of apoptosis in human HCC78 cells assessed as late apoptotic cells level at 5 nM incubated fro 48 hrs by Annexin-V FITC and propidium iodide staining based flow cytometry (reference value: 13.8%); format: functional
HCC78 [15] = assay: Induction of apoptosis in human HCC78 cells assessed as necrotic cells level at 5 nM incubated fro 48 hrs by Annexin-V FITC and propidium iodide staining based flow cytometry (reference value: 0.06%); format: functional
HCC78 [16] = assay: Cytotoxicity in human HCC78 cells assessed as reduction in cell viability incubated for 72 hrs by MTT assay; format: functional, cell-based; settings: HCC78, 72 h
Summary of the method: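 3000 cells per well, allowed to adhere overnight, then exposed to DMSO or a concentration series for 72 h. MTT (5 mg/ml stock) added for a further 4 h, and crystals dissolved in 10% SDS/0.1 mM HCl. A570 read. Viability expressed relative to untreated controls from at least 3 independent experiments. HCC78 cells were grown in RPMI-1640 with 10% FBS and penicillin/streptomycin at 37 °C under 5% CO2.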

[17] = target: T1, Proto-oncogene tyrosine-protein kinase ROS; assay: Inhibition of ROS1 (unknown origin) using poly (Glu,Tyr)4:1 substrate and ATP incubated for 60 mins by ELISA
Summary of the method: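 Purified recombinant ROS1 on poly(Glu,Tyr)4:1-coated wells (20 μg/ml coating). Reaction run in HEPES pH 7.4 buffer with MgCl2, MnCl2, Na3VO4 and DTT, with 10 μmol/l ATP solution and compound in 1% DMSO, 60 min at 37 °C. Phosphotyrosine detected by PY99 antibody, then HRP anti-mouse IgG and o-phenylenediamine, read at A490. Inhibition calculated as % of DMSO control. IC50 derived from curves in two experiments.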

HCC78 [18] = assay: Induction of apoptosis in human HCC78 cells assessed as early apoptotic cells level at 5 nM incubated fro 48 hrs by Annexin-V FITC and propidium iodide staining based flow cytometry (reference value: 6.33%); format: functional
CCD 19Lu = assay: Cytotoxicity in human CCD-19Lu cells assessed as reduction in cell viability incubated for 72 hrs by MTT assay; format: cell-based
HCC78 [19] = assay: Induction of apoptosis in human HCC78 cells assessed as viable cells level at 10 nM incubated fro 48 hrs by Annexin-V FITC and propidium iodide staining based flow cytometry (reference value: 80.8%); format: functional
HCC78 [20] = assay: Induction of apoptosis in human HCC78 cells assessed as viable cells level at 5 nM incubated fro 48 hrs by Annexin-V FITC and propidium iodide staining based flow cytometry (reference value: 80.8%); format: functional
[21] = target: T1, Proto-oncogene tyrosine-protein kinase ROS; assay: Inhibition of ROS1 in human HCC78 cells assessed as reduction in ERK phosphorylation incubated for 48 hrs by Western blot method; format: cell-based
Summary of the method: (§1)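 HCC78 cells plated overnight in 6-well plates, treated for 48 h, then lysed in RIPA buffer with protease/phosphatase inhibitors. Equal protein loaded for SDS-PAGE and transferred to nitrocellulose. Blocked in 5% milk/TBST, probed overnight at 4 °C for p-ROS1, ROS1, p-STAT3, STAT3, p-AKT, AKT, p-ERK, ERK and GAPDH, and detected with fluorescent secondary antibodies on an infrared scanner.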

[22] = target: T1, Proto-oncogene tyrosine-protein kinase ROS; assay: Inhibition of ROS1 in human HCC78 cells assessed as reduction in AKT phosphorylation incubated for 48 hrs by Western blot method; format: cell-based; summary of the method: as §1
HCC78 [23] = assay: Induction of apoptosis in human HCC78 cells assessed as viable cells level at 20 nM incubated fro 48 hrs by Annexin-V FITC and propidium iodide staining based flow cytometry (reference value: 80.8%); format: functional
HCC78 [24] = assay: Induction of apoptosis in human HCC78 cells assessed as necrotic cells level at 20 nM incubated fro 48 hrs by Annexin-V FITC and propidium iodide staining based flow cytometry (reference value: 0.06%); format: functional
[25] = target: T1, Proto-oncogene tyrosine-protein kinase ROS; assay: Inhibition of ROS1 phosphorylation in human HCC78 cells incubated for 48 hrs by Western blot method; format: cell-based; summary of the method: as §1
[26] = target: T1, Proto-oncogene tyrosine-protein kinase ROS; assay: Inhibition of ROS1 in human HCC78 cells assessed as reduction in STAT3 phosphorylation incubated for 48 hrs by Western blot method; format: cell-based; summary of the method: as §1
HCC78 [27] = assay: Induction of apoptosis in human HCC78 cells assessed as necrotic cells level at 10 nM incubated fro 48 hrs by Annexin-V FITC and propidium iodide staining based flow cytometry (reference value: 0.06%); format: functional

T1 sequence (P08922 whole entry): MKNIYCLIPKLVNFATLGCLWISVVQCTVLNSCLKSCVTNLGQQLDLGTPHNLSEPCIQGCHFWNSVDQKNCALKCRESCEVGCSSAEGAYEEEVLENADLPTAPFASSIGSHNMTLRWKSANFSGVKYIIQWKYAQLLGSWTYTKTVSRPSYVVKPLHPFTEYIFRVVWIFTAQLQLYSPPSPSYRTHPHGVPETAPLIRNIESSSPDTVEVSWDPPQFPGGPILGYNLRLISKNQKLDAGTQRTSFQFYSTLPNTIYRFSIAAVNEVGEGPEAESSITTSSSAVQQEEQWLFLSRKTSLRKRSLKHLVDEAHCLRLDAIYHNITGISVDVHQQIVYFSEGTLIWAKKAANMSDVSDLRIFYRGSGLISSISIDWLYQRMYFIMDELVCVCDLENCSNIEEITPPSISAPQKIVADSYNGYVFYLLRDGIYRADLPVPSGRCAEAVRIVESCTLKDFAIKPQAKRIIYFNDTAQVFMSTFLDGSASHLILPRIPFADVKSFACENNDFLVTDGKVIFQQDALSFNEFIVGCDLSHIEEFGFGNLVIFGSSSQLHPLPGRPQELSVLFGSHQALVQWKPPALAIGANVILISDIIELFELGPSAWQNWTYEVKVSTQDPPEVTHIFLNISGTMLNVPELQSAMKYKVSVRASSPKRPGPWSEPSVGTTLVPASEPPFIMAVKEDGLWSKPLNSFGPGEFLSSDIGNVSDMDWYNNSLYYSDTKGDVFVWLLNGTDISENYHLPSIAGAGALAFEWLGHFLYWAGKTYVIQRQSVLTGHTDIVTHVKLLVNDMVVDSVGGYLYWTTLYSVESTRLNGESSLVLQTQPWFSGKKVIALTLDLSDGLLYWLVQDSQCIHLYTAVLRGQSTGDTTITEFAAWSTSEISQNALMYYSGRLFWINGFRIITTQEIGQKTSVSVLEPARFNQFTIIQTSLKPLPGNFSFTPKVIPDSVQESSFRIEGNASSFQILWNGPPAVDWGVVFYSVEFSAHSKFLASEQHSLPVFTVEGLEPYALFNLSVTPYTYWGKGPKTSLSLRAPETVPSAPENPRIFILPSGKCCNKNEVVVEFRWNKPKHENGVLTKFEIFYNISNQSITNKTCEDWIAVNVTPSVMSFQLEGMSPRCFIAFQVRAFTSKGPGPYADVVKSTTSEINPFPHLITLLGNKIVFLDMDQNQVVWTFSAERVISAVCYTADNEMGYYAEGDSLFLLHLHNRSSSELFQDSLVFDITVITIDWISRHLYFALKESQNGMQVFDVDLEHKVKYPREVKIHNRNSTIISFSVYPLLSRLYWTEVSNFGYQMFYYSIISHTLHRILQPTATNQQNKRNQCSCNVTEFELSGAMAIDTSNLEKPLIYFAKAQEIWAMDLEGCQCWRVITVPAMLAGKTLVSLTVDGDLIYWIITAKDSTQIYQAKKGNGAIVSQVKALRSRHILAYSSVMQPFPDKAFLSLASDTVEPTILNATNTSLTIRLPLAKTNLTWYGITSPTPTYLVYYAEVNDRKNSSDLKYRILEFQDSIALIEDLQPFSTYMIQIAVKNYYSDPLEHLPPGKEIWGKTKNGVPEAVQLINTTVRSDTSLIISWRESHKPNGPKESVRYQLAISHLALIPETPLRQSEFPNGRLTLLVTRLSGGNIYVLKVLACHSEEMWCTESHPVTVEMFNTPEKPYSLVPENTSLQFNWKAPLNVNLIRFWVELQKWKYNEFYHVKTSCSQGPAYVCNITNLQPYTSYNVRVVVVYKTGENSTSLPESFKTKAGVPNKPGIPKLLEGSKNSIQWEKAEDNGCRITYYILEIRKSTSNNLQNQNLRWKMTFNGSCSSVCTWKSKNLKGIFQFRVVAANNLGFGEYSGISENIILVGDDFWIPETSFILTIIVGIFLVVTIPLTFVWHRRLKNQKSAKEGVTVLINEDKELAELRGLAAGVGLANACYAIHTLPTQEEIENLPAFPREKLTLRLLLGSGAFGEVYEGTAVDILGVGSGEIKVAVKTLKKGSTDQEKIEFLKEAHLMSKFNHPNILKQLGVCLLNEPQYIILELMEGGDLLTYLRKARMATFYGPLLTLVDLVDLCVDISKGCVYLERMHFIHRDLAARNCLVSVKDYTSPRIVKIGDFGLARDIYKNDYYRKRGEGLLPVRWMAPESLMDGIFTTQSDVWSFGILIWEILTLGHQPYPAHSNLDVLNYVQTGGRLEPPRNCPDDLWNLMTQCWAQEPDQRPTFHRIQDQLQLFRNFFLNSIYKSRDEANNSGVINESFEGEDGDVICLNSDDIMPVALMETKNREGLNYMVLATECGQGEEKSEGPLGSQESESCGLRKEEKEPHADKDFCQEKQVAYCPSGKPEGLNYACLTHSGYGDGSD

`C[C@@H](Oc1cc(-c2cnn(C3CCNCC3)c2)cnc1N)c1c(Cl)ccc(F)c1Cl` [CRIZOTINIB] was tested, and the Activity (HCC78 [1]) was 0.662%, the inhibition [2] was “Active” and the inhibition [3] was “Active”. For the same compound, the Activity (HCC78 [4]) was 27.2%, the inhibition [5] was “Active” and the inhibition [6] was “Active”. It also gave an Activity (HCC78 [7]) of 27.3% and an Activity (HCC78 [8]) of 45.9%.

Work on `O=C1c2c(O)ccc(O)c2C(=O)c2c(NCCNCCO)ccc(NCCNCCO)c21` [MITOXANTRONE] yielded an Activity (HCC78 [9]) of 18.7%, an Activity (HCC78 [10]) of 17.2% and an Activity (HCC78 [11]) of 19.7%. For the same compound, the Activity (HCC78 [12]) was “Dose-dependent effect”, the Activity (HCC78 [13]) was 18.6% and the Activity (HCC78 [14]) was 16.9%. For the same compound, the Activity (HCC78 [15]) was 0.089%, the IC50 (HCC78 [16]) was 13.8 nM and the IC50 [17] was 3000 nM. For the same compound, the Activity (HCC78 [18]) was 16.4%, the IC50 (CCD 19Lu) was greater than 160 nM and the Activity (HCC78 [19]) was 66.7%. For the same compound, the Activity (HCC78 [20]) was 66.6%, the inhibition [21] was “Dose-dependent effect” and the inhibition [22] was “Dose-dependent effect”. The Activity (HCC78 [23]) was 63.8%, the Activity (HCC78 [24]) was 0.048% and the inhibition [25] was “Dose-dependent effect”. The inhibition [26] was “Dose-dependent effect” and the Activity (HCC78 [27]) was 0.076%.
